# Screening results: PubChem BioAssay, Broad Institute
# This is a sample that favours compounds with a hit; in the whole collection about 5.8% have one here.
# Pf Dd2 inh: P. falciparum Dd2 growth inhibition; SYBR Green, 72 h; stronger effect = lower value; actives 2.3% (n = 94,000); AID 1159554; activity change, % at 10 µM; in the data active means activity change below about -80%
# IDH1 mut inh: blocks human IDH1 R132H reductase activity | diaphorase/resazurin fluorescence, 60 min | inhibition, % at 10 µM | actives 0.18% (n = 70,000) | AID 624101; in the data active means inhibition above about 34%;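 further: 0% = DMSO and 100% = no enzyme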
# Target sequence (O75874 whole entry R132H): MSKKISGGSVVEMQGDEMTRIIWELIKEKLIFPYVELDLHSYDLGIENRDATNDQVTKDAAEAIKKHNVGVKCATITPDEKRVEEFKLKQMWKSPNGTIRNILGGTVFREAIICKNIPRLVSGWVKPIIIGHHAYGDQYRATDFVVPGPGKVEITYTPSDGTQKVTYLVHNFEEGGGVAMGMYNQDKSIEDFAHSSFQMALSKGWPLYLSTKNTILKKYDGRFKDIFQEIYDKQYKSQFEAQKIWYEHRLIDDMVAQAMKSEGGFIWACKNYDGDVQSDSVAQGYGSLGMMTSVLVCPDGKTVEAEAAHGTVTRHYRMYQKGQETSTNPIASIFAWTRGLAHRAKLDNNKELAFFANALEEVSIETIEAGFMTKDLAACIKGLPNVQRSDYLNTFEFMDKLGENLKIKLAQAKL
# KDM4C inh: inhibitors of human demethylase GASC-1 KDM4C; Q9H3R0; GST-KDM4C 2-372, H3K9me3 peptide, LANCE TR-FRET; inhibition, % at 12.5 µM; actives 0.15% (n = 96,000); AID 720574;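 active means mean replicate inhibition above about 25%, with at least 55% of replicates also reaching it, limit read from the data, passing the limit was not always enough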
#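 System – N-terminal GST-fused human GASC-1 (KDM4C) fragment, residues 2-372 · Input – enzyme final amount 10 nM · Technique – LANCE TR-FRET, Eu antibody, ULight-streptavidin, EDTA, ex 340 nm, em 618/671 nm · Medium – HEPES buffer, pH 7.5, plus ascorbate · Incubation – enzyme reaction 30 min, then detection 60 min, both room temperature · Reagent – H3K9me3 peptide with Fe(II)/2OG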
# Tcruzi prolif: blocks T. cruzi growth in NIH3T3 culture; inhibition, % at 8.34 µM; T. cruzi beta-gal in NIH3T3, GalScreen luminescence, 90 h; actives 5.9% (n = 77,000);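 active means mean inhibition above about 93%, with at least 55% of replicates each passing it, limit read from the data, passing the limit was not always enough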
# Active calls of the source: *; · = not tested or not shown.
SMILES,Pf Dd2 inh,IDH1 mut inh,KDM4C inh,Tcruzi prolif
C[C@@H]1CN([C@H](C)CO)S(=O)(=O)c2ccc(/C=C/c3ccccc3)cc2O[C@H]1CN(C)Cc1cccnc1,-86*,·,6,·
O=C(c1cccc(F)c1)N1CCCCN2[C@@H](CO)[C@@H](c3ccc(-c4ccc(F)cc4)cc3)[C@@H]2C1,-21,·,·,67
CC(C)C#Cc1ccc2c(c1)O[C@@H](CN(C)C)[C@@H](C)CN([C@H](C)CO)S2(=O)=O,-33,75*,60*,·
COc1ccc(S(=O)(=O)Nc2cccc3c2O[C@H](CN(C)Cc2ccc(-c4ccccc4)cc2)[C@@H](C)CN([C@H](C)CO)C3=O)cc1,-91*,·,0,·
CCCN(C)C[C@H]1Oc2cc(C#Cc3cccnc3)ccc2S(=O)(=O)N([C@H](C)CO)C[C@H]1C,-89*,0,-2,41
O=C(NCc1ccco1)c1ccccc1NC(=O)C1COc2ccccc2O1 (centres undefined),·,0,·,·
CC1=C(CCC2=CC(=O)OC2O)[C@@]2(C)CCC[C@]3(C)C(=O)OC(C1=O)[C@@H]32 (some centres undefined),·,1,·,·
COc1ccc(NC(=O)CCSc2nnc3scc(-c4ccc(C)cc4)n23)cc1,·,0,·,·
COCCCN=C1NS(=O)(=O)c2ccccc21,·,1,·,·
COc1ccc(-c2ccc3c(c2)[C@H]2[C@H](CCN2Cc2ccncc2)[C@@H](CO)N3)cc1,-82*,·,3,·
COc1ccc(S(=O)(=O)N(C)C[C@@H]2Oc3c(NC(=O)Nc4ccccc4)cccc3C(=O)N([C@@H](C)CO)C[C@H]2C)cc1,·,·,-2,·
C[C@H](CO)N1C[C@H](C)[C@@H](CN(C)Cc2ccc(C(=O)Nc3ccccc3N)cc2)Oc2ccc(NC(=O)Nc3ccc4c(c3)OCO4)cc2CC1=O,-83*,0,-1,39
COc1ccc(NC(=O)Nc2ccc3c(c2)C(=O)N([C@@H](C)CO)C[C@H](C)[C@H](CN(C)S(=O)(=O)c2ccc(C)cc2)OCCCC[C@@H](C)O3)cc1,-86*,1,0,39
C[C@@H]1CN([C@H](C)CO)C(=O)c2cc(NC(=O)C3CCCCC3)ccc2O[C@@H](C)CCCCO[C@@H]1CN(C)S(=O)(=O)c1cccs1,-84*,·,-2,34
CO[C@@H]1CN(C)C(=O)c2ccc(NC(=O)Nc3cccc(Cl)c3)cc2OC[C@@H](C)NC[C@H]1C,-84*,0,-1,-92
C[C@H](CO)N1C[C@H](C)[C@H](CN(C)S(=O)(=O)c2cccc(F)c2)Oc2ncc(C#Cc3ccccc3)cc2C1=O,-72,-1,-1,39
C[C@H](CO)N1C[C@H](C)[C@@H](CN(C)C(=O)Cc2cccnc2)Oc2cc(C#Cc3ccccc3F)ccc2S1(=O)=O,-84*,·,5,·
C[C@@H]1CN([C@H](C)CO)C(=O)c2cc(C#CCc3ccccc3)cnc2O[C@H]1CN(C)C(=O)C1CCC1,-87*,2,1,67
C[C@H](CO)N1C[C@H](C)[C@H](CN(C)CC2CCCCC2)OCCCC[C@H](C)Oc2ccc(NC(=O)CCCCCC(=O)Nc3ccccc3N)cc2C1=O,-82*,·,3,89
COC(=O)CCSc1nc2sc3c(c2c(=O)n1-c1cccc(C)c1)CC(C)(C)OC3,·,2,·,·
C[C@H]1CN([C@@H](C)CO)C(=O)c2ccccc2-c2ccccc2CO[C@H]1CN(C)C(=O)c1cc(Cl)cc(Cl)c1,-83*,·,2,·
COc1ccc(S(=O)(=O)N(C)C[C@H]2Oc3c(NC(=O)Nc4ccc5c(c4)OCO5)cccc3C(=O)N([C@@H](C)CO)C[C@H]2C)cc1,-86*,·,0,1
COc1ccc(S(=O)(=O)N(C)C[C@H]2Oc3cc(C#CC4CCCC4)ccc3S(=O)(=O)N([C@@H](C)CO)C[C@H]2C)cc1,-75,0,-1,47
O=C(Nc1ccccc1F)N1CC(=O)N2[C@H](CO)[C@@H](c3ccc(-c4ccccc4)cc3)[C@H]2C1,-84*,·,-1,·
Cc1cc2nc(-c3cccc(NC(=O)COc4ccc(Br)cc4)c3C)oc2cc1C,·,0,·,·
O=[N+]([O-])c1ccccc1NCCNS(=O)(=O)c1ccc(Br)cc1,·,0,·,·
CC(C)(O[C@@H]1O[C@H](CO)[C@@H](O)[C@H](O)[C@H]1O)[C@@H]1Oc2cc3oc(=O)ccc3cc2[C@H]1O,·,0,·,·
